ChEMBL document CHEMBL1212726, “Inhibition of a viral enzyme by a small-molecule dimer disruptor” (Nat Chem Biol, 2009)
Calls of active or inactive are those of the source.

Experiments:
[1] = tested on: Human gammaherpesvirus 8; assay: Inhibition of KSHV protease at 10 uM by fluorogenic activity assay
Procedure, shortened: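 Screen: protease at 2 μM final in 25 mM potassium phosphate pH 8, 150 mM KCl, 0.1 mM EDTA, 1 mM DTT. Compound at 10 μM final (1% DMSO) preincubated 30 min at 30°C. Ac-PVYtQA-ACC (P6) substrate added to 160 μM final. Fluorescence (ex 380/em 460 nm) followed 1 h at 30°C. Hit defined as ≥50% drop in initial velocity versus uninhibited control.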

[2] = tested on: Human gammaherpesvirus 8; assay: Activity at KSHV protease at 3 uM
Procedure, shortened: (§1)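 Michaelis–Menten kinetics in 100 μl with 1 μM KSHV Pr in assay buffer. P6 substrate at 80, 40, 30, 20, 10, 6, 4 and 2 μM, crossed with inhibitor at 10, 7, 5, 3, 1 and 0 μM. Initial velocities converted at 2364 rfu per μM substrate. […] Mean ± s.d. (n=3).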

[3] = target: Granzyme B (Homo sapiens) (UniProt P10144); assay: Inhibition of granzyme B-mediated aggregation at 30 uM after 30 mins by spectrophotometry in absence of Triton X-100
Chain of Granzyme B (Homo sapiens) (P10144 whole entry): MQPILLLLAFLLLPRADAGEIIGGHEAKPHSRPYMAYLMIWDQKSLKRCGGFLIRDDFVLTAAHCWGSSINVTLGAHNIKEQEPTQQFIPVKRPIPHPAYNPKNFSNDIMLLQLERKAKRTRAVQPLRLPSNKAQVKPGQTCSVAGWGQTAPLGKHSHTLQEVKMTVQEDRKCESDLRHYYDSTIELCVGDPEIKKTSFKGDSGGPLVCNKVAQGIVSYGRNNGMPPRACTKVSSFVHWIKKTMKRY

[4] = tested on: Human gammaherpesvirus 8; assay: Mixed inhibition of KSHV protease at 1 to 10 uM
Procedure, shortened: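 1 μM KSHV protease in pH 8 phosphate assay buffer with Ac-PVYtQA-ACC substrate at 80, 40, 30, 20, 10, 6, 4 and 2 μM, and inhibitor at 10, 7, 5, 3, 1 and 0 μM. Initial velocities were converted with 2364 rfu per μM substrate.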

[5] = tested on: Human betaherpesvirus 5; assay: Inhibition of CMV protease at 10 uM by fluorogenic activity assay
Procedure, shortened: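 CMV protease, expressed from a provided plasmid, run in the KSHV Pr fluorogenic assay format with KSHV Pr buffer and reagents, including the P6 ACC hexapeptide substrate.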

[6] = tested on: Human gammaherpesvirus 8; assay: Ratio of Kcat to Km in KSHV protease at 5 uM; procedure, shortened: as §1
[7] = tested on: Human gammaherpesvirus 8; assay: Ratio of Kcat to Km in KSHV protease at 7 uM; procedure, shortened: as §1
[8] = target: Granzyme B (Homo sapiens) (UniProt P10144); assay: Inhibition of granzyme B-mediated aggregation at 30 uM after 30 mins by spectrophotometry in presence of Triton X-100
[9] = tested on: Human gammaherpesvirus 8; assay: Ratio of Kcat to Km in KSHV protease at 3 uM; procedure, shortened: as §1
[10] = tested on: Human gammaherpesvirus 8; assay: Activity at KSHV protease at 10 uM; procedure, shortened: as §1
[11] = tested on: Human gammaherpesvirus 8; assay: Induction of KSHV protease dimerization disruption at 30 uM by size exclusion chromatography
Procedure, shortened: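 KSHV protease (S204G background) at 5 μM in 25 mM potassium phosphate pH 8, 150 mM KCl, 0.1 mM EDTA, 1 mM DTT, incubated with 30 μM compound for 30 min at 30°C (1% DMSO). Dimer and monomer were resolved by elution peaks. DMSO control.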

[12] = tested on: Human gammaherpesvirus 8; assay: Induction of KSHV protease Trp109 mutant dimerization disruption up to 30 uM by size exclusion chromatography
[13] = tested on: Human gammaherpesvirus 8; assay: Ratio of Kcat to Km for KSHV protease at 1 uM; procedure, shortened: as §1
[14] = tested on: Human gammaherpesvirus 8; assay: Activity at KSHV protease at 1 uM; procedure, shortened: as §1
[15] = tested on: Human gammaherpesvirus 8; assay: Activity at KSHV protease at 5 uM; procedure, shortened: as §1
[16] = tested on: T1, Capsid scaffolding protein (Human herpesvirus 8 type P (isolate GK18) (HHV-8) (Kaposi'ssarcoma-associated herpesvirus)), Q2HRB6 [M197D]; assay: Inhibition of KSHV protease M197D mutant at 170 uM by 1H-15N-HSQC NMR; details: Human gammaherpesvirus 8
T1 sequence (whole entry): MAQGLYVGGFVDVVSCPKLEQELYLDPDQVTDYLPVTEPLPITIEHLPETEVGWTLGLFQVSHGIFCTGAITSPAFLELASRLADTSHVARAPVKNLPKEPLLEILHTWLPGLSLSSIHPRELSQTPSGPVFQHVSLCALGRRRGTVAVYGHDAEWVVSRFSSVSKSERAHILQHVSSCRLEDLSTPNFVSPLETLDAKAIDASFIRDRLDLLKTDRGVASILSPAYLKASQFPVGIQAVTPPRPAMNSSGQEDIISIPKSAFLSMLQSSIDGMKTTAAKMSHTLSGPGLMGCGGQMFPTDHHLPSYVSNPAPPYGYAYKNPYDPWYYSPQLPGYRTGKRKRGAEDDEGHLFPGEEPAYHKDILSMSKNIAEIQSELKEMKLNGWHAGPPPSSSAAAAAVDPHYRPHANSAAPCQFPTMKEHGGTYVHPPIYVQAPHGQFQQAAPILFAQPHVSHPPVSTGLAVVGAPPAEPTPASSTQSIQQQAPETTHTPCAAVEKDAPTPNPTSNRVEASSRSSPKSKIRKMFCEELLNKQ

[17] = tested on: Human gammaherpesvirus 8; assay: Inhibition of KSHV protease dimerization at 30 uM by size exclusion chromatography
[18] = tested on: Human gammaherpesvirus 8; assay: Activity at KSHV protease at 7 uM; procedure, shortened: as §1
[19] = tested on: Human gammaherpesvirus 8; assay: Ratio of Kcat to Km in KSHV protease at 10 uM; procedure, shortened: as §1
[20] = Inhibition of KSHV protease by fluorogenic activity assay; design: species or system Human gammaherpesvirus 8

## O=C(O)c1ccc(NC(=O)c2ccccc2CC2CCCCC2)c(Cc2ccccc2)c1
[1]
  inhibition: 14.8%

## O=C(O)c1ccc(NC(=O)c2cccc(CC3CCCCC3)n2)c(Cc2ccccc2)c1
[2]
  Km: 16.5 µM
[3]
  inhibition: inactive
[4]
  inhibition: Active
[5]
  inhibition: 92%
[6]
  kcat/Km: 398 M⁻¹ s⁻¹
[7]
  kcat/Km: 280 M⁻¹ s⁻¹
[8]
  inhibition: inactive
[1]
  inhibition: 82.7%
[9]
  kcat/Km: 673 M⁻¹ s⁻¹
[10]
  Km: 27.4 µM
[11]
  Activity: Active
[12]
  Activity: inactive
[13]
  kcat/Km: 997 M⁻¹ s⁻¹
[14]
  Km: 13.6 µM
[15]
  Km: 21.2 µM
[16]
  inhibition: Active
[17]
  inhibition: Active
[18]
  Km: 23.9 µM
[19]
  kcat/Km: 153 M⁻¹ s⁻¹

## O=C(O)c1ccc(NC(=O)c2cccc(CC3CCCCC3)c2)c(Cc2ccccc2)c1
[20]
  IC50: 8.8 µM
[1]
  inhibition: 56.6%

## O=C(O)c1ccc(NC(=O)c2ccc(CC3CCCCC3)cc2)c(Cc2ccccc2)c1
[1]
  inhibition: 24%

## O=C(O)c1ccc(NC(=O)c2ccc(CC3CCCCC3)nc2)c(Cc2ccccc2)c1
[1]
  inhibition: 10%

## Oc1c(Cl)cc(Cl)c(Cl)c1Cc1c(O)c(Cl)cc(Cl)c1Cl
[3]
  inhibition: Active
[8]
  inhibition: inactive

## COc1ccc(C(=O)Nc2ccc(C(=O)O)cc2Cc2ccccc2)cc1CC1CCCCC1
[20]
  IC50: 16.4 µM
[1]
  inhibition: 51.1%

## COC(=O)c1ccc(NC(=O)c2cccc(CC3CCCCC3)c2)c(Cc2ccccc2)c1
[1]
  inhibition: 9.4%

## O=C(O)c1ccc(NC(=O)c2cncc(CC3CCCCC3)c2)c(Cc2ccccc2)c1
[1]
  inhibition: 7.9%
